Bioassay records: PubChem BioAssay, several laboratories
Hits are enriched below; roughly 7.6% of the tested compounds scored in any of these assays.
DAT uptake mod: changed hDAT dopamine uptake under cocaine IC80, either direction, primary screen, cocaine antagonist project, cell-based, LLC-PK1 hDAT, [14C]-dopamine uptake, MLSMR | Sodium-dependent dopamine transporter (Homo sapiens), Q01959 | hit rate 1.3% among 110,000 | B-score at 10 µM | LLC-PK1 hDAT cells, [14C]-dopamine uptake with cocaine IC80; actives deviate in either direction;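 active = Z score or B-score, a plate-position-corrected score, falls beyond the plate's 99.7% confidence bounds, in either direction; inactive = both scores lie inside the 99.7% bounds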;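 also: scored against the spread of the other compound wells on the same plate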
D1 allo mod: D1 CRE-luciferase signal change, two-sided – cell-based, HEK293 D1, dopamine EC30, D1 allosteric modulator project, primary screen; dopamine EC30 potentiation; actives deviate in either direction; B-score at 10 µM; hit rate 5.9% among 58,000; AID 641, 2007;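 active = luminescence count or its row- and column-corrected plate score outside the 99.7% band of the plate's sample wells, on either side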
Target sequence (P21728 whole entry, looked up): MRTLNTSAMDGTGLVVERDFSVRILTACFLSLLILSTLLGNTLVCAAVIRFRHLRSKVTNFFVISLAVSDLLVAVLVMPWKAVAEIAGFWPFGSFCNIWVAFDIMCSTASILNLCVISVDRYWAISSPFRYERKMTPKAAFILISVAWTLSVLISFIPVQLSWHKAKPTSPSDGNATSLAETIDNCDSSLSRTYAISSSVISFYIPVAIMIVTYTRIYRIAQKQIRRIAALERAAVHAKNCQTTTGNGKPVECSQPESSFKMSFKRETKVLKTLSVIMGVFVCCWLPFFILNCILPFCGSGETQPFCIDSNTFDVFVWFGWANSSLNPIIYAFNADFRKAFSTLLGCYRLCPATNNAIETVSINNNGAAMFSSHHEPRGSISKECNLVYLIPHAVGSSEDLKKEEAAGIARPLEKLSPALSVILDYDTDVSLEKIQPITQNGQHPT
Jurkat tox 60K: cytotoxicity toward Jurkat T cells, primary screen, cytotoxicity control, cell-based, Jurkat E6.1, 60K MLSMR library; inhibition, % at 4 µM; hit rate 1.2% among 56,000; Jurkat E6.1 viability, ATP luminescence, 48 h;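 active = inhibition above the mean inhibition of all tested compounds plus 3 SD, cut at about 28% in these data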
M1 agonist: M1 muscarinic receptor agonists, primary screen, CHO-M1 cells, Fluo-4 calcium, agonist mode; Fluo-4 calcium fluorescence; stronger effect = higher value; B-score at 10 µM; hit rate 3% among 64,000;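 active = fluorescence rise, raw or as B-score row- and column-corrected plate score, outside the 99.7% band of its plate's samples, either direction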
M1 antag: antagonists of rat M1 muscarinic receptor | Muscarinic acetylcholine receptor M1 (Rattus norvegicus), P08482 | hit rate 3.4% among 64,000 | B-score at 10 µM | AID 628, 2007 | CHO-M1 cells, Fluo-4 calcium, ACh EC80 antagonist mode; stronger effect = lower value;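 active = calcium fluorescence response, raw or row-and-column corrected B-score, differing from the plate sample mean either way at a set confidence level, mostly lower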
HEK293 NFkB inh: inhibitors of PMA/ionomycin-induced NF-kB reporter, primary screen, antigen receptor NF-kB inhibitor project, cell-based, HEK-293 luciferase reporter, luminescence; inhibition, % at 3 µM; hit rate 0.21% among 62,000; HEK-293 NF-kB luciferase reporter; AID 465, 2006;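 active = inhibition above the mean of all tested compounds plus 3 SD, cut at about 40% in these data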;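 also: 0% = stimulated DMSO wells and 100% = 10 µM reference inhibitor 5653914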
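Signal: luciferase luminescence; Material: HEK-293 cells with stable firefly luciferase reporter driven by four HIV NF-kB elements; Probe or stimulus: PMA with ionomycin; Replication: tested once; Times: 1 h compound pretreatment, then 16 h stimulation at 37 °C, 5% CO2; Benchmarks: DMSO and 10 µM reference inhibitor; Evaluation: per-plate % inhibition versus controls.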
D1 PAM confirm: D1 receptor positive allosteric modulators, retest, confirmation, cell-based, HEK293 D1, CRE-luciferase, duplicate; hit rate 88% among 2,200; dopamine EC30 potentiation; stronger effect = higher value; shares compounds with D1 allo mod; luminescence at 10 µM;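 active = luminescence in either of two replicates above the same-plate mean plus 3 SD of the low-dose dopamine control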
D1 no dopamine: D1 receptor agonism without dopamine, confirmation, mechanism study for D1 allosteric modulator project, cell-based, HEK293 D1, CRE-luciferase, secondary assay 1; AID 646, 2007; luminescence, no dopamine; stronger effect = higher value; shares compounds with D1 allo mod; hit rate 0.8% among 1,900; luminescence at 10 µM; in the data active = luminescence above about 3900
Isoprot counter: isoproterenol response counter-screen activity for D1 modulators; AID 647; HEK293 D1 CRE-luciferase, isoproterenol EC30 counter-screen; shares compounds with D1 allo mod; calls only at 10 µM; hit rate 63% among 2,200;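 active = luminescence in either replicate above plate mean of wells with a partly effective reference agonist dose plus 3 SD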;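 also: isoproterenol raises cAMP through native beta-adrenoceptor Gs so signal bypasses D1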
An asterisk follows results filed as active; i = inactive; · = not tested or not shown; + = active, no number.

SMILES | DAT uptake mod | D1 allo mod | Jurkat tox 60K | M1 agonist | M1 antag | HEK293 NFkB inh | D1 PAM confirm | D1 no dopamine | Isoprot counter
CCCN(C#N)c1nc(NCC)nc(NC(C)C)n1 | 0.16 | 17* | 7 | 0.66 | -0.28 | 9 | 24080* | 1560 | +
COC(=O)C(Cc1ccc(O)cc1)NC(=O)C(C)Oc1ccccc1 (stereo not drawn) | -0.36 | -0.16 | 7 | 0.2 | -0.095 | 20 | · | · | ·
C=CCNc1nc2c(c(=O)[nH]c(=O)n2C)n1CCCCC | 0.82 | 6.6* | -1 | 1.1 | 0.23 | 4 | 23492* | 1616 | +
C=CCc1c(C)nc(SC)nc1Nc1ccc(C(C)=O)cc1 | 1.3 | 4.1* | 9 | -0.0032 | 0.15 | 2 | 10112* | 1672 | +
O=C(Nc1ccccc1Oc1ccccc1)c1cnccn1 | -0.76 | 4.1* | 11 | 1.6 | 0.033 | 10 | 9216* | 1488 | i
O=C(CSc1nc2ccccc2s1)Nc1ncccn1 | -0.17 | 0.71 | 0 | -0.18 | -0.017 | 10 | · | · | ·
O=C(COC(=O)c1ccc(Br)o1)NCc1ccco1 | -1.7 | -0.26 | · | 0.34 | -0.052 | 7 | · | · | ·
COc1ccc(/C=N/n2c(N)nc3ccccc32)cc1OC | 0.089 | 9.5* | 1 | · | · | 16 | 21348* | 1544 | +
COc1ccc(Cl)cc1NC(=S)NCCc1c[nH]c2ccccc12 | 2.2 | · | · | · | · | · | · | · | ·
CC1CC(C)CN(c2ncnc3c2cnn3Cc2ccc(Cl)cc2)C1 (stereo not drawn) | 1.4 | 0.52 | 1 | -1.1 | 0.49 | 16 | · | · | ·
COc1ccc(CNC(=O)C(c2ccc(C)cc2)N(Cc2cccs2)C(=O)c2ccc3c(c2)OCCO3)cc1 (stereo not drawn) | 0.13 | · | · | · | · | · | · | · | ·
Cc1nc2c(C(=O)NCc3ccco3)cnn2c(C)c1Cc1ccc(F)cc1Cl | -0.95 | 0.97 | -2 | 0.5 | -0.16 | -1 | · | · | ·
CCn1c(SCc2ccc(F)cc2)nnc1C1CCN(S(=O)(=O)c2ccc(OC)cc2)CC1 | 0.76 | · | · | · | · | · | · | · | ·
COCc1ccccc1Cn1cnc2c1c(=O)n(C)c(=O)n2C | -0.57 | -0.57 | 8 | -0.71 | 0.5 | 16 | · | · | ·
CCOC(=O)C1=C(c2ccccc2)Nc2ncnn2C1c1cccc(OC)c1OC (stereo not drawn) | -0.81 | -0.0078 | 3 | 1.2 | 0.082 | 10 | · | · | ·
COc1ccc(NC(=O)c2sc(SCc3ccccc3)nc2N)cc1 | 1.4 | · | · | · | · | · | · | · | ·
CCOCCSc1nc2c(c(=O)[nH]c(=O)n2C)n1CCCc1ccccc1 | -0.056 | 5.6* | · | 0.87 | 0.11 | · | 12256* | 1704 | +
O=C(COC(=O)[C@H](Cc1ccccc1)NC(=O)c1ccco1)NC(c1ccccc1)c1ccccc1 | -0.37 | · | · | · | · | · | · | · | ·
Cc1cc(C)nc(SCc2nc(N)nc(-c3ccccc3O)n2)n1 | -0.091 | 13* | 8 | -1.2 | 0.43 | -4 | 17172* | 1668 | +
CCCn1c(=O)c2ccccc2n2c(SCC(=O)NCc3cccs3)nnc12 | 0.81 | -2.1 | 6 | 0.9 | 0.038 | 12 | · | · | ·
O=C(CCc1nc(-c2ccccc2F)no1)Nc1ccc(Oc2ccccc2)cc1 | -0.54 | 8.6* | 19 | -0.56 | -0.8 | 22 | 4944 | 1544 | i
O=C1CCCC2=C1C(c1ccc(Cl)cc1)N1C(=O)CCSC1=N2 (stereo not drawn) | 0.091 | · | · | · | · | · | · | · | ·
CCOC(=O)c1c(C)c(C(=O)Nc2cc(OC)ccc2OC)c(C)n1CC | 0.35 | 3.1* | 35* | 0.78 | 0.34 | 10 | 7504* | 1448 | +
